Data reported in ChEMBL document CHEMBL1124108, “Antihypertensive thiadiazoles. 2. Vasodilator activity of some 2-aryl-5-guanidino-1,3,4-thiadiazoles” (1988).

Key:
Rattus norvegicus [1] = assay: Increase in diastolic blood pressure at 0.1 ug/kg intravenous dosing of noradrenaline in pithed rats; type: functional, Artery
Outline: (§1)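 The pithed-rat preparation was used: male rats (200-300 g) got drug or isotonic saline ip in groups of five, 2 h beforehand (one reference agent 1 h). Doses were 50, 25 or 5 mg/kg. Rats were under halothane, cannulated, pithed and ventilated with room air. Noradrenaline (0.1-1.0 µg/kg) or angiotensin (0.03-0.3 µg/kg) was injected iv, and the increase in diastolic pressure was recorded in mmHg.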

Rattus norvegicus [2] = assay: Increase in diastolic blood pressure at 0.1 ug/kg intravenous dosing of angiotensin in pithed rats; type: functional, Artery; outline: as §1
Rattus norvegicus [3] = assay: Maximum percentage reduction in mean arterial blood pressure in metacorticoid (DOCA) hypertensive rats at a standard oral dose of 100 mg/kg; type: functional
Outline: (§2)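 Rats were DOCA hypertensive. For oral dosing, food was withdrawn 18 h before; rats dosed ip were not starved. The vehicle was isotonic saline. Pressure was recorded by transducer under minimal restraint: twice before dosing, then at 1, 2, 3, 5 and 22 h. MABP was taken as diastolic + one-third pulse pressure. The value is the maximum % fall from the mean of the two pretreatment readings, n = 3-5.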

Rattus norvegicus [4] = species: Rattus norvegicus; assay: Increase in diastolic blood pressure at 6 Htz electrical stimulation in the pithed rats; type: functional, Artery
Outline: (§3)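 Male rats (200-300 g) were given drug or isotonic saline ip, in groups of five, 2 h before pithing (one reference agent 1 h before). Doses were 50 or 25 mg/kg, or 5 mg/kg for the reference agent. Rats were put under halothane, tracheally cannulated, pithed through the left orbit and ventilated with room air at 50 strokes/min. After iv tubocurarine (1 mg/kg), the whole sympathetic outflow was stimulated at 1, 3 or 6 Hz (0.5 ms, 20 V, 15 s). The rise in diastolic pressure was recorded in mmHg.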

Rattus norvegicus [5] = assay: Increase in diastolic blood pressure at 0.3 ug/kg intravenous dosing of angiotensin in pithed rats; type: functional, Artery; outline: as §1
Rattus norvegicus [6] = species: Rattus norvegicus; assay: Increase in diastolic blood pressure at 1 Htz electrical stimulation in the pithed rats; type: functional, Artery; outline: as §3
Rattus norvegicus [7] = assay: Maximum percentage reduction in mean arterial blood pressure in metacorticoid (DOCA) hypertensive rats at a standard oral dose of 50 mg/kg; type: functional; outline: as §2
Rattus norvegicus [8] = species: Rattus norvegicus; assay: Increase in diastolic blood pressure at 3 Htz electrical stimulation in the pithed rats; type: functional, Artery; outline: as §3
Rattus norvegicus [9] = assay: Summation of percentage reductions, compared to pretreatment controls, in MABP of DOCA hypertensive rats at 1,2,3,5,8 hr after the 50 mg/kg oral dose.; type: functional
Outline: (§4)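 DOCA hypertensive rats (n = 5) were dosed orally. MABP (diastolic + one-third pulse pressure) was read before dosing and at 1, 2, 3, 5 and 8 h. The value is the sum of the % reductions from pretreatment control over these five time points.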

Rattus norvegicus [10] = assay: Summation of percentage reductions, compared to pretreatment controls, in MABP of DOCA hypertensive rats at 1,2,3,5,8 hr after the 100 mg/kg oral dose.; type: functional; outline: as §4
Rattus norvegicus [11] = assay: Increase in diastolic blood pressure at 0.03 ug/kg intravenous dosing of angiotensin in pithed rats; type: functional, Artery; outline: as §1
Rattus norvegicus [12] = assay: Increase in diastolic blood pressure at 0.3 ug/kg intravenous dosing of noradrenaline in pithed rats; type: functional, Artery; outline: as §1
Rattus norvegicus [13] = assay: Increase in diastolic blood pressure at 1.0 ug/kg intravenous dosing of noradrenaline in pithed rats; type: functional, Artery; outline: as §1
Rattus norvegicus [14] = assay: Maximum percentage reduction in mean blood pressure in metacorticoid (DOCA) hypertensive rats at a standard oral dose of 10 mg/kg; type: functional; outline: as §2
Rattus norvegicus [15] = assay: Maximum percentage reduction in mean blood pressure in metacorticoid (DOCA) hypertensive rats at a standard intraperitoneal dose of 100 mg/kg; type: functional; outline: as §2
Rattus norvegicus [16] = assay: Increase in diastolic blood pressure at r 0.3 ug/kg intravenous dosing of noradrenaline in pithed rats; type: functional, Artery; outline: as §1
Rattus norvegicus [17] = species: Rattus norvegicus; assay: Increase in diastolic blood pressure for 6 Htz electrical stimulation in the pithed rats; type: functional, Artery; outline: as §3
Rattus norvegicus [18] = species: Rattus norvegicus; assay: Increase in diastolic blood pressure for 1 Htz electrical stimulation in the pithed rats; type: functional, Artery; outline: as §3
Rattus norvegicus [19] = species: Rattus norvegicus; assay: Increase in diastolic blood pressure for 3 Htz electrical stimulation in the pithed rats; type: functional, Artery; outline: as §3
Rattus norvegicus [20] = assay: Increase in diastolic blood pressure for 0.3 ug/kg intravenous dosing of angiotensin in pithed rats; type: functional, Artery; outline: as §1
Rattus norvegicus [21] = assay: Increase in diastolic blood pressure for 0.1 ug/kg intravenous dosing of angiotensin in pithed rats; type: functional, Artery; outline: as §1
Rattus norvegicus [22] = assay: Increase in diastolic blood pressure for 0.03 ug/kg intravenous dosing of angiotensin in pithed rats; type: functional, Artery; outline: as §1
Rattus norvegicus [23] = assay: Increase in diastolic blood pressure for 0.3 ug/kg intravenous dosing of noradrenaline in pithed rats; type: functional, Artery; outline: as §1
Rattus norvegicus [24] = assay: Increase in diastolic blood pressure for 1.0 ug/kg intravenous dosing of noradrenaline in pithed rats; type: functional, Artery; outline: as §1
Rattus norvegicus [25] = assay: Increase in diastolic blood pressure for 0.1 ug/kg intravenous dosing of noradrenaline in pithed rats; type: functional, Artery; outline: as §1
Rattus norvegicus [26] = assay: Maximum percentage reduction in mean blood pressure in metacorticoid (DOCA) hypertensive rats at a standard oral dose of 50 mg/kg; type: functional; outline: as §2
Rattus norvegicus [27] = assay: Maximum percentage reduction in mean blood pressure in metacorticoid (DOCA) hypertensive rats at a standard oral dose of 100 mg/kg; type: functional; outline: as §2
Rattus norvegicus [28] = assay: Maximum percentage reduction in mean blood pressure and heart rate in metacorticoid (DOCA) hypertensive rats at a standard intraperitoneal dose of 100 mg/kg; type: functional

Row | SMILES | Increase in blood pressure (Rattus norvegicus [2]) [mmHg] | Reduction (Rattus norvegicus [3]) [%] | Reduction (Rattus norvegicus [7]) [%] | Increase in blood pressure (Rattus norvegicus [8]) [mmHg] | Summation MABP (Rattus norvegicus [9]) | Summation MABP (Rattus norvegicus [10]) | Increase in blood pressure (Rattus norvegicus [17]) [mmHg] | Increase in blood pressure (Rattus norvegicus [18]) [mmHg] | Increase in blood pressure (Rattus norvegicus [19]) [mmHg] | Increase in blood pressure (Rattus norvegicus [20]) [mmHg] | Increase in blood pressure (Rattus norvegicus [21]) [mmHg] | Increase in blood pressure (Rattus norvegicus [22]) [mmHg] | Increase in blood pressure (Rattus norvegicus [23]) [mmHg] | Increase in blood pressure (Rattus norvegicus [24]) [mmHg] | Increase in blood pressure (Rattus norvegicus [25]) [mmHg] | also measured
1 | Cc1ccccc1-c1nnc(N=C(N)N)s1.Cl | 9 | 41 | 36 | 29 | 115 | 167 |  |  |  |  |  |  |  |  |  | Increase in blood pressure (Rattus norvegicus [1]): 12 mmHg; Increase in blood pressure (Rattus norvegicus [4]): 35 mmHg; Increase in blood pressure (Rattus norvegicus [5]): 22 mmHg; Increase in blood pressure (Rattus norvegicus [6]): 13 mmHg; Increase in blood pressure (Rattus norvegicus [11]): 2 mmHg; Increase in blood pressure (Rattus norvegicus [12]): 23 mmHg; Increase in blood pressure (Rattus norvegicus [13]): 39 mmHg
2 | Nc1cc(N2CCCCC2)nc(N)[n+]1[O-] [MINOXIDIL] |  |  |  |  |  |  |  |  |  |  |  |  |  |  |  | Reduction (Rattus norvegicus [14]): 42%
3 | Cl.N=C(N)Nc1nnc(-c2ccc(Cl)cc2)s1 |  |  |  |  |  |  |  |  |  |  |  |  |  |  |  | Reduction (Rattus norvegicus [15]): 18%
4 | Cc1ccccc1-c1nnc(NC2=NCCN2)s1.Cl | 27 | 43 | 28 | 34 | 117 | 194 |  |  |  |  |  |  |  |  |  | Increase in blood pressure (Rattus norvegicus [1]): 10 mmHg; Increase in blood pressure (Rattus norvegicus [4]): 45 mmHg; Increase in blood pressure (Rattus norvegicus [16]): 21 mmHg; Increase in blood pressure (Rattus norvegicus [5]): 43 mmHg; Increase in blood pressure (Rattus norvegicus [6]): 17 mmHg; Increase in blood pressure (Rattus norvegicus [11]): 15 mmHg; Increase in blood pressure (Rattus norvegicus [13]): 44 mmHg
5 | NNc1nncc2ccccc12 [HYDRALAZINE] |  |  |  |  |  |  | 54 | 28 | 42 | 38 | 21 | 8 | 15 | 28 | 8 | 
6 | COCC/N=C(/N)Nc1nnc(-c2ccccc2C)s1.Cl |  |  |  |  | 113 | 157 | 65 | 30 | 52 | 44 | 28 | 14 | 25 | 45 | 13 | Reduction (Rattus norvegicus [26]): 29%; Reduction (Rattus norvegicus [27]): 37%
7 | CCCC/N=C(/N)Nc1nnc(-c2ccccc2C)s1.Cl | 23 | 39 | 31 | 20 | 126 | 159 |  |  |  |  |  |  |  |  |  | Increase in blood pressure (Rattus norvegicus [12]): 42 mmHg
8 | N=C(N)Nc1nnc(-c2c(Cl)cccc2Cl)s1 |  |  |  |  |  |  |  |  |  |  |  |  |  |  |  | Reduction (Rattus norvegicus [28]): 34%
9 | COc1ccc(-c2nnc(N=C(N)N)s2)cc1.Cl |  |  |  |  |  |  |  |  |  |  |  |  |  |  |  | Reduction (Rattus norvegicus [28]): 28%
10 | Cl.N=C(N)Nc1nnc(-c2ccccc2Br)s1 |  |  |  |  |  |  | 38 | 17 | 31 | 17 | 7 | 3 | 27 | 50 | 13 | Reduction (Rattus norvegicus [26]): 29%; Reduction (Rattus norvegicus [27]): 41%
